Eleven compounds from ChEMBL document CHEMBL3232767, “Synthesis of the antiproliferative agent hippuristanol and its analogues from hydrocortisone via Hg(II)-catalyzed spiroketalization: structure-activity relationship” (J Med Chem, 2014) can be followed below.

The source made the active and inactive calls. The rule behind the calls is not given here.

The species entered for this assay is Oryctolagus cuniculus. The assay can be described thus: Inhibition of translation in rabbit reticulocyte lysates using SP6 RNA polymerase at 10 uM by FF/HCV/Ren reporter gene assay. The format is functional. The gist of the method:
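Bicistronic mRNA (cap-dependent FF, HCV IRES-driven Ren as internal standard) translated in vitro at 4 ng/μL in rabbit reticulocyte lysate; compounds at 10 μM final vs 0.5% DMSO vehicle; anisomycin as control. FF and Ren luciferase read by luminometer, normalized to vehicle set at 1; duplicates averaged, error of the mean given.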
For orientation: A reporter such as luciferase makes a cellular process visible.
Regarding `COc1ccc(C[C@H]2NC[C@H](O)[C@H]2OC(C)=O)cc1`, the inhibition entry was “Active”.

With `CC[C@@]1(O)[C@H]2[C@H](C[C@H]3[C@@H]4CC[C@H]5C[C@H](O)CC[C@]5(C)[C@H]4[C@@H](O)C[C@@]32C)O[C@@]12C[C@H](C)C(C)(C)O2`, the inhibition result is “inactive”.

For the compound `C[C@H]1C[C@]2(O[C@H]3C[C@H]4[C@@H]5CC[C@H]6C[C@H](O)CC[C@]6(C)[C@H]5[C@@H](O)C[C@]4(C)[C@H]3[C@H]2O)OC1(C)C`, the inhibition result is “inactive”.

Turning to `C[C@H]1C[C@@]2(O[C@H]3C[C@H]4[C@@H]5CC[C@H]6C[C@H](O)CC[C@]6(C)[C@H]5[C@@H](O)C[C@]4(C)[C@H]3[C@H]2O)OC1(C)C`, the inhibition result was “inactive”.

As to `C[C@H]1C[C@@]2(O[C@H]3C[C@H]4[C@@H]5CC[C@H]6C[C@H](N)CC[C@]6(C)[C@H]5[C@@H](O)C[C@]4(C)[C@H]3[C@@]2(C)O)OC1(C)C`, the inhibition entry was “inactive”.

`C[C@H]1C[C@]2(O[C@H]3C[C@H]4[C@@H]5CC[C@H]6C[C@H](O)CC[C@]6(C)[C@H]5[C@@H](O)C[C@]4(C)[C@H]3C2=O)OC1(C)C`: the inhibition entry was “inactive”.

In the case of `C[C@H]1C[C@]2(O[C@H]3C[C@H]4[C@@H]5CC[C@H]6C[C@H](O)CC[C@]6(C)[C@H]5[C@@H](O)C[C@]4(C)[C@H]3[C@@]2(C)O)OC1(C)C`, the inhibition result was “Active”.

As to `CC[C@@]1(O)[C@H]2[C@H](C[C@H]3[C@@H]4CC[C@H]5C[C@H](O)CC[C@]5(C)[C@H]4[C@@H](O)C[C@@]32C)O[C@]12C[C@H](C)C(C)(C)O2`, the inhibition result is “inactive”.

In the case of `C[C@H]1C[C@@]2(O[C@H]3C[C@H]4[C@@H]5CC[C@H]6C[C@@H](O)CC[C@]6(C)[C@H]5[C@@H](O)C[C@]4(C)[C@H]3[C@@]2(C)O)OC1(C)C`, the inhibition entry was “inactive”.

With `C[C@H]1C[C@@]2(O[C@H]3C[C@H]4[C@@H]5CC[C@H]6C[C@H](O)CC[C@]6(C)[C@H]5[C@@H](O)C[C@]4(C)[C@H]3[C@@]2(C)O)OC1(C)C`, the inhibition entry was “Active”.

As to `C[C@H]1C[C@]2(O[C@H]3C[C@H]4[C@@H]5CC[C@H]6C[C@H](O)CC[C@]6(C)[C@H]5[C@@H](O)C[C@]4(C)[C@H]3[C@]2(O)CO)OC1(C)C`, the inhibition entry was “inactive”.
